Structures are written as SMILES. The source made the active and inactive calls. No cut-off for these calls is given here.

Data set [1] has as its system L1210. The data set is described as follows: Antileukemic activity against mouse L1210 cells allografted in BDF1 mouse assessed as increase in life span of host at 65.1 umol/kg, ip relative to control. The data set is classed as functional. In outline:
(§1)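 BDF1 mice, 5 weeks old, were inoculated ip with 5×10^5 L1210 cells; test groups had 4 males and 4 females, controls 5 males and 5 females. A single ip dose was given on the day after inoculation, as a suspension in vehicle for the insoluble compounds. Read-out was increase in life span over controls, with survivors past 30 days counted as 30 days.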

Data set [2] concerns L1210. The data set is described as follows: Antileukemic activity against mouse L1210 cells allografted in BDF1 mouse assessed as host survival at 5.56 umol/kg, ip after 30 days. It counts as functional, organism-based. In outline:
(§2)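 BDF1 mice, 5 weeks old, were inoculated ip with 5×10^5 L1210 cells in 0.1 ml saline. Test groups were 4 male and 4 female mice; controls were 5 male and 5 female. Insoluble compounds were suspended in vehicle. Dosing was ip, either once on the day after inoculation or daily for 5 days. Read-out was increase in life span over controls. Mice alive beyond 30 days were counted as 30 days and scored as survivors.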

Data set [3] deals with L1210. The data set is described as follows: Antileukemic activity against mouse L1210 cells allografted in BDF1 mouse assessed as host survival at 26 umol/kg, ip after 30 days. The data set is classed as functional, organism-based. The method, boiled down:
(§3)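 BDF1 mice, 5 weeks old; test groups four males + four females, controls five + five. 5×10^5 L1210 cells in 0.1 ml saline given ip. Compound, suspended in suspending vehicle (sodium salt dissolved), injected ip once on the day after inoculation. Survival followed to 30 days; mice surviving beyond 30 days counted as 30 days and scored as survivor fraction; activity as increased life span over controls.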

Data set [4] deals with L1210. The data set is described as follows: Antileukemic activity against mouse L1210 cells allografted in BDF1 mouse assessed as host survival at 65.1 umol/kg, ip after 30 days. The data set is classed as functional, organism-based. The method, boiled down:
as §3

Data set [5] relates to L1210. The data set is described as follows: Antileukemic activity against mouse L1210 cells allografted in BDF1 mouse assessed as host survival at 130 umol/kg, ip after 30 days. It counts as functional, organism-based. In outline: as §3
The subject of data set [6] is L1210. The data set is described as follows: Antileukemic activity against mouse L1210 cells allografted in BDF1 mouse assessed as increase in life span of host at 130 umol/kg, ip relative to control. It counts as functional. In outline:
as §2

Data set [7] has as its system L1210. Nature of the data set: Antileukemic activity against mouse L1210 cells allografted in BDF1 mouse assessed as increase in life span of host at 26 umol/kg, ip relative to control. The data set is classed as functional. In outline:
as §1

A short description of data set [8]: Solubility of the compound. The data set is classed as physicochemical.
In data set [9] the test system is L1210. The data set is described as follows: Antileukemic activity against mouse L1210 cells allografted in BDF1 mouse assessed as host survival at 5.58 umol/kg, ip after 30 days. The data set is classed as functional, organism-based. To be noted: 5.56 umol/kg, in the assay text read “5.56 umol/kg” for “5.58 umol/kg”. In outline:
as §3

Data set [10] relates to L1210. Nature of the data set: Antileukemic activity against mouse L1210 cells allografted in BDF1 mouse assessed as increase in life span of host at 69.4 umol/kg, ip relative to control. It counts as functional. The method, boiled down:
as §1

The subject of data set [11] is L1210. The data set is described as follows: Antileukemic activity against mouse L1210 cells allografted in BDF1 mouse assessed as host survival at 139 umol/kg, ip after 30 days. It counts as functional, organism-based. The method, boiled down:
as §2

For data set [12], the system named is L1210. Nature of the data set: Antileukemic activity against mouse L1210 cells allografted in BDF1 mouse assessed as increase in life span of host at 139 umol/kg, ip relative to control. It counts as functional. In outline:
as §2

Data set [13] deals with L1210. Nature of the data set: Antileukemic activity against mouse L1210 cells allografted in BDF1 mouse assessed as host survival at 69.4 umol/kg, ip after 30 days. The data set is classed as functional, organism-based. In outline: as §3
Data set [14] relates to L1210. The data set is described as follows: Antileukemic activity against mouse L1210 cells allografted in BDF1 mouse assessed as host survival at 27.8 umol/kg, ip after 30 days. The data set is classed as functional, organism-based. In outline:
as §2

The subject of data set [15] is L1210. Nature of the data set: Antileukemic activity against mouse L1210 cells allografted in BDF1 mouse assessed as host survival at 5 umol/kg, po qd for 5 days measured after 30 days. The data set is classed as functional, organism-based.
Data set [16] has as its system L1210. Nature of the data set: Antileukemic activity against mouse L1210 cells allografted in BDF1 mouse assessed as host survival at 1 umol/kg, sc qd for 5 days measured after 30 days. The data set is classed as functional, organism-based.
For data set [17], the system named is L1210. The data set is described as follows: Antileukemic activity against mouse L1210 cells allografted in BDF1 mouse assessed as host survival at 5 umol/kg, sc qd for 5 days measured after 30 days. It counts as functional, organism-based.
Data set [18] concerns L1210. The data set is described as follows: Antileukemic activity against mouse L1210 cells allografted in BDF1 mouse assessed as host survival at 25 umol/kg, po qd for 4 days measured after 30 days. The data set is classed as functional, organism-based.
Data set [19] has as its system L1210. Nature of the data set: Antileukemic activity against mouse L1210 cells allografted in BDF1 mouse assessed as host survival at 5 umol/kg, ip qd for 5 days measured after 30 days. It counts as functional, organism-based. The method, boiled down: as §2
For data set [20], the system named is L1210. Nature of the data set: Antileukemic activity against mouse L1210 cells allografted in BDF1 mouse assessed as host survival at 12.5 umol/kg, po qd for 5 days measured after 30 days. It counts as functional, organism-based.
The subject of data set [21] is L1210. The data set is described as follows: Antileukemic activity against mouse L1210 cells allografted in BDF1 mouse assessed as host survival at 25 umol/kg, sc qd for 5 days measured after 30 days. The data set is classed as functional, organism-based.
Data set [22] relates to L1210. The data set is described as follows: Antileukemic activity against mouse L1210 cells allografted in BDF1 mouse assessed as host survival at 1 umol/kg, ip qd for 5 days measured after 30 days. The data set is classed as functional, organism-based. In outline:
as §2

The test system of data set [23] is L1210. The data set is described as follows: Antileukemic activity against mouse L1210 cells allografted in BDF1 mouse assessed as host survival at 12.5 umol/kg, ip qd for 5 days measured after 30 days. It counts as functional, organism-based. The method, boiled down:
as §2

For `C=CCC1(CC=C)C(=O)OCc2c1cc1n(c2=O)Cc2cc3ccccc3nc2-1`, the ILS at 65.1 µmol/kg with L1210 [1] turned out to be 5%. Also, the outcome in the data set on L1210 [2], in the data set with L1210 [3], in the data set with L1210 [4] and with L1210 [5] was inactive. The ILS at 130 µmol/kg with L1210 [6] amounted to 1%. The ILS at 26 µmol/kg in the data set on L1210 [7] was -8%. For the same compound, the solubility entry in data set [8] is “Insoluble”.
`CCC1(CC)C(=O)OCc2c1cc1n(c2=O)Cc2cc3ccccc3nc2-1`: the outcome in the data set with L1210 [9], in the data set with L1210 [11], with L1210 [13] and in the data set on L1210 [14] was inactive. Moreover, the ILS at 69.4 µmol/kg in the data set on L1210 [10] was 5%. For the same compound, the ILS at 139 µmol/kg with L1210 [12] is -11%. Also, the solubility entry in data set [8] was “Insoluble”.
Consider `C=CCC1(O)C(=O)OCc2c1cc1n(c2=O)Cc2cc3ccccc3nc2-1` (centres undefined), for which the result in the data set on L1210 [15], in the data set on L1210 [16], in the data set with L1210 [17], in the data set on L1210 [18], with L1210 [19] and in the data set with L1210 [20] was inactive. The outcome in the data set with L1210 [21], in the data set with L1210 [22] and in the data set with L1210 [23] was inactive.

(Values after ChEMBL document CHEMBL3272061, “Experiments of synthesis of dl-camptothecin. 4. Synthesis and antileukemic activity of dl-camptothecin analogues” (J Med Chem, 1976).)
